Data reported in ChEMBL document CHEMBL1649165, “Activity profile in vitro of micafungin against Spanish clinical isolates of common and emerging species of yeasts and molds” (2009).
Converted amounts (≈) assume the structure as drawn.

Legend:
Assay type in all cases: functional
Candida tropicalis = assay: Antimicrobial activity against Candida tropicalis by broth microdilution method
Procedure, shortened: (§1)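 Clinical isolates from human patients, tested by broth microdilution using the AFST-EUCAST reference procedure for fermentative yeasts. The MIC was read per that reference method.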

Nakaseomyces glabratus = assay: Antimicrobial activity against Candida glabrata by broth microdilution method; procedure, shortened: as §1
Pichia kudriavzevii = assay: Antimicrobial activity against Candida krusei by broth microdilution method; procedure, shortened: as §1
Clavispora lusitaniae = assay: Antimicrobial activity against Candida lusitaniae by broth microdilution method; procedure, shortened: as §1
Diutina rugosa = assay: Antimicrobial activity against Candida rugosa by broth microdilution method; procedure, shortened: as §1
Debaryomyces hansenii = assay: Antimicrobial activity against Candida famata by broth microdilution method; procedure, shortened: as §1
[Candida] inconspicua = Antimicrobial activity against Candida inconspicua by broth microdilution method; settings: Pichia inconspicua; procedure, shortened: as §1
[Candida] zeylanoides = Antimicrobial activity against Candida zeylanoides by broth microdilution method; settings: Dujonia zeylanoides; procedure, shortened: as §1
Magnusiomyces capitatus = assay: Antimicrobial activity against Dipodascus capitatus by broth microdilution method
Yarrowia lipolytica = assay: Antimicrobial activity against Yarrowia lipolytica by broth microdilution method
Geotrichum candidum = assay: Antimicrobial activity against Galactomyces geotrichum by broth microdilution method
[1] = tested on: Cryptococcus deneoformans; assay: Antimicrobial activity against Cryptococcus neoformans var. neoformans by broth microdilution method
Procedure, shortened: (§2)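 Clinical isolates of nonfermentative yeasts, tested by broth microdilution following EUCAST recommendations. The only change from that method was a minor modification to improve growth.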

Trichosporon inkin = assay: Antimicrobial activity against Trichosporon inkin by broth microdilution method
Procedure, shortened: (§3)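 Nonfermentative yeast clinical isolates (Rhodotorula, Trichosporon) tested by broth microdilution. The EUCAST yeast recommendations were followed strictly, with one minor modification to improve growth. MIC was read as the endpoint.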

Trichosporon ovoides = assay: Antimicrobial activity against Trichosporon ovoides by broth microdilution method; procedure, shortened: as §3
Naganishia albida = assay: Antimicrobial activity against Cryptococcus albidus by broth microdilution method; procedure, shortened: as §2
Ustilago = assay: Antimicrobial activity against Ustilago spp by broth microdilution method
Papiliotrema laurentii = assay: Antimicrobial activity against Cryptococcus laurentii by broth microdilution method; procedure, shortened: as §2
Trichosporon = assay: Antimicrobial activity against Trichosporon spp. by broth microdilution method; procedure, shortened: as §3
Aspergillus flavus = assay: Antimicrobial activity against Aspergillus flavus by broth microdilution method
Procedure, shortened: (§4)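 Clinical mould isolates, tested by broth microdilution using the AFST-EUCAST reference method for filamentous fungi. For echinocandins, the endpoint was the minimum effective concentration: the lowest drug concentration giving aberrant hyphal growth, read with an inverted microscope.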

Aspergillus niger = assay: Antimicrobial activity against Aspergillus niger by broth microdilution method; procedure, shortened: as §4
Aspergillus nidulans = assay: Antimicrobial activity against Aspergillus nidulans by broth microdilution method; procedure, shortened: as §4
Aspergillus sydowii = assay: Antimicrobial activity against Aspergillus sydowii by broth microdilution method; procedure, shortened: as §4
Aspergillus versicolor = assay: Antimicrobial activity against Aspergillus versicolor by broth microdilution method; procedure, shortened: as §4
Aspergillus ochraceus = assay: Antimicrobial activity against Aspergillus ochraceus by broth microdilution method; procedure, shortened: as §4
Aspergillus glaucus = assay: Antimicrobial activity against Aspergillus glaucus by broth microdilution method; procedure, shortened: as §4
Aspergillus = assay: Antimicrobial activity against Aspergillus spp. by broth microdilution method; procedure, shortened: as §4
Penicillium = assay: Antimicrobial activity against Penicillium spp. by broth microdilution method
Procedure, shortened: (§5)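 Filamentous fungus clinical isolates tested by the AFST-EUCAST reference broth microdilution method for moulds. For echinocandins, the endpoint was the minimum effective concentration: the lowest drug concentration giving aberrant hyphal growth, read with an inverted microscope.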

Fusarium solani = assay: Antimicrobial activity against Fusarium solani by broth microdilution method; procedure, shortened: as §5
Acremonium sp. = assay: Antimicrobial activity against Acremonium sp.by broth microdilution method; procedure, shortened: as §4
Trichoderma = assay: Antimicrobial activity against Trichoderma spp. by broth microdilution method; procedure, shortened: as §5
Phialemonium curvatum = assay: Antimicrobial activity against Phialemonium curvatum by broth microdilution method; settings: Thyridium curvatum; procedure, shortened: as §5
Fusarium equiseti = assay: Antimicrobial activity against Fusarium equiseti by broth microdilution method; procedure, shortened: as §4
Coprinellus domesticus = assay: Antimicrobial activity against Hormographiella verticillata by broth microdilution method; procedure, shortened: as §5
Aureobasidium pullulans = assay: Antimicrobial activity against Aureobasidium pullulans by broth microdilution method
Hortaea werneckii = assay: Antimicrobial activity against Hortaea werneckii by broth microdilution method
Lichtheimia corymbifera = assay: Antimicrobial activity against Mycocladus corymbiferus by broth microdilution method; procedure, shortened: as §5
Rhizopus arrhizus = assay: Antimicrobial activity against Rhizopus oryzae by broth microdilution method; procedure, shortened: as §5
Mucor = assay: Antimicrobial activity against Mucor spp.by broth microdilution method; procedure, shortened: as §5
Saksenaea vasiformis = assay: Antimicrobial activity against Saksenaea vasiformis by broth microdilution method; procedure, shortened: as §5
Exophiala jeanselmei = assay: Antimicrobial activity against Exophiala jeanselmei by broth microdilution method

CCC(C)n1ncn(-c2ccc(N3CCN(c4ccc(OCC5COC(Cn6cncn6)(c6ccc(Cl)cc6Cl)O5)cc4)CC3)cc2)c1=O (stereo not given) [ITRACONAZOLE]
MIC50 (Candida tropicalis): 0.02 mg/L (≈ 0.0283 µM)
MIC90 (Candida tropicalis): 0.06 mg/L (≈ 0.085 µM)
MIC50 (Nakaseomyces glabratus): 0.25 mg/L (≈ 0.354 µM)
MIC90 (Nakaseomyces glabratus): 1 mg/L (≈ 1.42 µM)
MIC50 (Pichia kudriavzevii): 0.25 mg/L (≈ 0.354 µM)
MIC90 (Pichia kudriavzevii): 0.25 mg/L (≈ 0.354 µM)
MIC50 (Clavispora lusitaniae): 0.02 mg/L (≈ 0.0283 µM)
MIC90 (Clavispora lusitaniae): 0.03 mg/L (≈ 0.0425 µM)
MIC50 (Diutina rugosa): 0.12 mg/L (≈ 0.17 µM)
MIC90 (Diutina rugosa): > 8 mg/L
MIC50 (Debaryomyces hansenii): 0.12 mg/L (≈ 0.17 µM)
MIC90 (Debaryomyces hansenii): > 8 mg/L
MIC50 ([Candida] inconspicua): 0.12 mg/L (≈ 0.17 µM)
MIC90 ([Candida] inconspicua): > 8 mg/L
MIC50 ([Candida] zeylanoides): 0.12 mg/L (≈ 0.17 µM)
MIC90 ([Candida] zeylanoides): > 8 mg/L
MIC50 (Magnusiomyces capitatus): 0.25 mg/L (≈ 0.354 µM)
MIC90 (Magnusiomyces capitatus): 0.5 mg/L (≈ 0.709 µM)
MIC50 (Yarrowia lipolytica): 0.5 mg/L (≈ 0.709 µM)
MIC90 (Yarrowia lipolytica): > 8 mg/L
MIC50 (Geotrichum candidum): 0.5 mg/L (≈ 0.709 µM)
MIC90 (Geotrichum candidum): 2 mg/L (≈ 2.83 µM)
MIC50 [1]: 0.12 mg/L (≈ 0.17 µM)
MIC90 [1]: 0.5 mg/L (≈ 0.709 µM)
MIC50 (Trichosporon inkin): 0.12 mg/L (≈ 0.17 µM)
MIC90 (Trichosporon inkin): 0.25 mg/L (≈ 0.354 µM)
MIC50 (Trichosporon ovoides): 0.5 mg/L (≈ 0.709 µM)
MIC90 (Trichosporon ovoides): > 8 mg/L
MIC50 (Naganishia albida): 0.5 mg/L (≈ 0.709 µM)
MIC90 (Naganishia albida): > 8 mg/L
MIC50 (Ustilago): 0.5 mg/L (≈ 0.709 µM)
MIC90 (Ustilago): > 8 mg/L
MIC50 (Papiliotrema laurentii): 0.5 mg/L (≈ 0.709 µM)
MIC90 (Papiliotrema laurentii): > 8 mg/L
MIC50 (Trichosporon): 0.5 mg/L (≈ 0.709 µM)
MIC90 (Trichosporon): > 8 mg/L
MIC50 (Aspergillus flavus): 0.25 mg/L (≈ 0.354 µM)
MIC90 (Aspergillus flavus): 0.5 mg/L (≈ 0.709 µM)
MIC50 (Aspergillus niger): 1 mg/L (≈ 1.42 µM)
MIC90 (Aspergillus niger): > 8 mg/L
MIC50 (Aspergillus nidulans): 0.25 mg/L (≈ 0.354 µM)
MIC90 (Aspergillus nidulans): 0.5 mg/L (≈ 0.709 µM)
MIC50 (Aspergillus sydowii): 0.5 mg/L (≈ 0.709 µM)
MIC90 (Aspergillus sydowii): > 8 mg/L
MIC50 (Aspergillus versicolor): 0.5 mg/L (≈ 0.709 µM)
MIC90 (Aspergillus versicolor): 1 mg/L (≈ 1.42 µM)
MIC50 (Aspergillus ochraceus): 0.5 mg/L (≈ 0.709 µM)
MIC90 (Aspergillus ochraceus): > 8 mg/L
MIC50 (Aspergillus glaucus): 0.5 mg/L (≈ 0.709 µM)
MIC90 (Aspergillus glaucus): > 8 mg/L
MIC50 (Aspergillus): 0.5 mg/L (≈ 0.709 µM)
MIC90 (Aspergillus): > 8 mg/L
MIC50 (Penicillium): 0.5 mg/L (≈ 0.709 µM)
MIC90 (Penicillium): > 8 mg/L
MIC50 (Fusarium solani): > 8 mg/L
MIC90 (Fusarium solani): > 8 mg/L
MIC50 (Acremonium sp.): > 8 mg/L
MIC90 (Acremonium sp.): > 8 mg/L
MIC50 (Trichoderma): > 8 mg/L
MIC90 (Trichoderma): > 8 mg/L
MIC50 (Phialemonium curvatum): > 8 mg/L
MIC90 (Phialemonium curvatum): > 8 mg/L
MIC50 (Fusarium equiseti): > 8 mg/L
MIC90 (Fusarium equiseti): > 8 mg/L
MIC50 (Coprinellus domesticus): > 8 mg/L
MIC90 (Coprinellus domesticus): > 8 mg/L
MIC50 (Aureobasidium pullulans): 0.12 mg/L (≈ 0.17 µM)
MIC90 (Aureobasidium pullulans): > 8 mg/L
MIC50 (Hortaea werneckii): 0.12 mg/L (≈ 0.17 µM)
MIC90 (Hortaea werneckii): > 8 mg/L
MIC50 (Lichtheimia corymbifera): 1 mg/L (≈ 1.42 µM)
MIC90 (Lichtheimia corymbifera): > 8 mg/L
MIC50 (Rhizopus arrhizus): 4 mg/L (≈ 5.67 µM)
MIC90 (Rhizopus arrhizus): > 8 mg/L
MIC50 (Mucor): > 8 mg/L
MIC90 (Mucor): > 8 mg/L
MIC50 (Saksenaea vasiformis): > 8 mg/L
MIC90 (Saksenaea vasiformis): > 8 mg/L
MIC50 (Exophiala jeanselmei): 0.12 mg/L (≈ 0.17 µM)
MIC90 (Exophiala jeanselmei): > 8 mg/L
